The source made the active and inactive calls.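 How the source made its calls, unless noted: active means viability increase at or above a cutoff of the median across tested compounds plus 3 SD (cut at about 8.5% in these data, passing the limit was not always enough); inconclusive means some gains above the cutoff, reason not given; inactive means the rest.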

The first assay is described as follows: S. cerevisiae growth inhibition in restrictive medium, OD615, pilot screen, restrictive growth control, yeast lifespan reduction project (AID 706;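 active means growth inhibition above a set limit, 3 SD over mean compound inhibition, in both replicates, cut at about 43% in these data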;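 further: modified DeaD lifespan yeast strain shifted to restrictive glucose medium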). The settings on record: OD615, 48 h, at 10 µM, stronger effect = higher value. The method in brief:
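material = engineered S. cerevisiae DeaD strain | buffer or medium = glucose-based CSMM-D restrictive medium | dosing = one concentration, 10 µM final, 0.25% DMSO | schedule = 4 h pre-growth plus 48 h compound exposure, 30 °C | detection = OD615 absorbance reading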
As for `O=C1CCCC2=C1C(c1cccnc1)Nc1ccccc1N2` (centres undefined), the growth inhibition is -2.74% (inactive).
Consider `CCCOC(=O)COc1cc(C)cc2oc(=O)c3c(c12)CCC3`, for which the growth inhibition is -13.8% (inactive).
The same measure, in the same setting: the figure for `COc1cccc(OCC(=O)N2CCN(C)CC2)c1` is 11.5% (inactive); for `CCc1sc(C(=O)N2CCC3(CC2)OCCO3)cc1Br` it is -12.2% (inactive); for `COc1cc2c(cc1OC)-c1c(OC)c(OC)cc3c1C(C2)N(C)CC3` (centres undefined) it is 1.99% (inactive).
`CCOC(=O)c1cncn1C(C)c1ccccc1` (centres undefined): the growth inhibition was 1.2% (inactive).
Still for that read-out and setting: the figure for `CN1C(=O)C(Cc2cccs2)C(=O)N(C)C1=O` is -4.64% (inactive); for `O/N=C/c1c[nH]c2ccccc12` it is 0.865% (inactive).
On to `C=C(C)c1cccc(C(C)(C)NC(=O)NC2CN3CCC2CC3)c1` (centres undefined), for which the growth inhibition is 2.09% (inactive).
For `Nc1ccc(S(=O)(=O)N2CC3CC(C2)c2cccc(=O)n2C3)cc1` (centres undefined), the growth inhibition is 1.35% (inactive).
Take `CCCCCCn1c(=O)c(C(=O)Nc2ccncc2)c(O)c2ccccc21`: the growth inhibition is 97.4% (active).
On to `CCCCCP(=O)(O)c1ccccc1`, for which the growth inhibition was -13.1% (inactive).
The same measure, in the same setting: the figure for `CN1CCN(c2ccc(NC(=O)C(C)(C)C)cc2)CC1` is 6% (inactive); for `CCCOc1ccccc1C1SCC(=O)Nc2c1c(=O)[nH]n2C(C)CCC` (centres undefined) it is -5.25% (inactive).
Consider `CC(C)CC1C(C#N)=C(N)Oc2c1c(=O)oc1ccccc21` (centres undefined), for which the growth inhibition is -16.4% (inactive).
Still for that read-out and setting: for `CC12CN3CC(C)(CN(C1)C3c1cccnc1)C2=O` (centres undefined) the value was 7.5% (inactive).
On the same count and under the same terms, the figure for `CN1CCN(CCC(C#N)(c2ccccc2)c2ccccc2)CC1` is -7.5% (inactive); for `CCOC(=O)c1c(C)c(P(=S)(N2CCOCC2)N2CCOCC2)n(C)c1C` it is -3.18% (inactive).
On the same count and under the same terms, for `O=C(Cc1ccc(Br)cc1)N1CCN(Cc2ccccc2)CC1` the value was -2.88% (inactive); for `Cc1ccc2c(c1)C1CN(C)CCC1N2C(=O)Cn1nnc(-c2ccccc2F)n1` (centres undefined), -9.18% (inactive).
Turning to `COc1ccc(C2C(C(=O)N3CCC4(CC3)OCCO4)CC(=O)N2c2ccc(OC)cc2)cc1` (centres undefined), the growth inhibition was -2.57% (inactive).
For the compound `Clc1cccc(CN2CCCCC2c2cccnc2)c1` (centres undefined), the growth inhibition was -2.08% (inactive).
Still for that read-out and setting: the figure for `C=Cn1ccnc1P(=S)(c1ccn(C)c1)c1nccn1C=C` is 18.6% (inactive).
The same measure, in the same setting: for `Cc1nn(C2CCOC(C)(C)C2)c2c1C(c1ccc3c(c1)OCO3)SCC(=O)N2` (centres undefined) the value was 14.5% (inactive); for `COCCOC(=O)C1=C(N)OC(C)=C(C(=O)OC)C12C(=O)Nc1ccccc12` (centres undefined), -5.97% (inactive).
On the same count and under the same terms, for `O=C(CN1CC(c2ccccc2)CC1=O)NCc1ccc(F)cc1` (centres undefined) the value was 12.3% (inactive); for `O=c1c2ccccc2nc(-c2cccs2)n1-c1cnccn1`, -2.03% (inactive); for `COc1ccc(CC2C(=O)NC(=O)N(c3ccccc3)C2=O)c(OC)c1` (centres undefined), 0.545% (inactive).
In the case of `CC1(C)CC(n2[nH]c(=O)c3c2NC(=O)CSC3c2ccc(F)cc2)CCO1` (centres undefined), the growth inhibition was -25.8% (inactive).
The same measure, in the same setting: for `Cc1cc(OCC(=O)NC2CCS(=O)(=O)C2)c2c3c(c(=O)oc2c1)CCC3` (centres undefined) the value was -15.4% (inactive); for `COc1cc(C2SCC(=O)Nc3c2c(=O)[nH]n3C2CCCCCC2)cc(OC)c1OC` (centres undefined), -4.26% (inactive).
The same measure, in the same setting: for `Cc1c(C(=O)N2CCC3(CC2)OCCO3)oc2ccc(S(=O)(=O)N3CCOCC3)cc12` the value was -18.4% (inactive).
The same measure, in the same setting: for `FC(F)(F)/C(=N\P(=S)(N1CCOCC1)N1CCOCC1)N1CCOCC1` the value was -10.3% (inactive); for `O=C(CN1CCOCC1)c1ccc2cc[nH]c2c1`, -1.26% (inactive).
Take `Cc1nc2ccc(Cl)cn2c1P(=S)(N1CCOCC1)N1CCOCC1`: the growth inhibition was 4.46% (inactive).
Turning to `COc1cccc(N2C(=O)CC(=O)NC2=O)c1`, the growth inhibition was -6.37% (inactive).
Turning to `COc1cc2c(cc1OC)C(C(=O)N1CCC3(CC1)OCCO3)C(c1ccccc1F)N(C)C2=O` (centres undefined), the growth inhibition was 12% (inactive).

The nature of another assay: doxorubicin toxicity protection in MRP-1 cells – H69AR cells, CellTiter-Glo, duplicate, MRP-1 activator project, pilot screen (AID 807).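 Further: compound pretreatment 18-22 h then 72 h combined with doxorubicin; 0% = doxorubicin alone and 100% = vehicle without doxorubicin.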 The following applies: H69AR viability with doxorubicin, CellTiter-Glo luminescence; at 10 µM; stronger effect = higher value. For orientation: Cellular ATP, detected with luciferase, serves as a proxy for viable cell number.
In the case of `O=C1CCCC2=C1C(c1cccnc1)Nc1ccccc1N2` (centres undefined), the viability increase is -1.06% (inactive).
Still for that read-out and setting: the figure for `CCCOC(=O)COc1cc(C)cc2oc(=O)c3c(c12)CCC3` is 1.68% (inactive); for `COc1cccc(OCC(=O)N2CCN(C)CC2)c1` it is 0.31% (inactive).
The same measure, in the same setting: the figure for `CCc1sc(C(=O)N2CCC3(CC2)OCCO3)cc1Br` is -2% (inactive).
Consider `COc1cc2c(cc1OC)-c1c(OC)c(OC)cc3c1C(C2)N(C)CC3` (centres undefined), for which the viability increase is -3.02% (inactive).
The same measure, in the same setting: the figure for `CCOC(=O)c1cncn1C(C)c1ccccc1` (centres undefined) is -2.02% (inactive); for `CN1C(=O)C(Cc2cccs2)C(=O)N(C)C1=O` it is 0% (inactive).
The same measure, in the same setting: for `O/N=C/c1c[nH]c2ccccc12` the value was -4.62% (inactive); for `C=C(C)c1cccc(C(C)(C)NC(=O)NC2CN3CCC2CC3)c1` (centres undefined), -1.24% (inactive).
Turning to `Nc1ccc(S(=O)(=O)N2CC3CC(C2)c2cccc(=O)n2C3)cc1` (centres undefined), the viability increase was 0.35% (inactive).
Regarding `CCCCCCn1c(=O)c(C(=O)Nc2ccncc2)c(O)c2ccccc21`, the viability increase is -7.48% (inactive).
As to `CCCCCP(=O)(O)c1ccccc1`, the viability increase is -1.16% (inactive).
On the same count and under the same terms, the figure for `CN1CCN(c2ccc(NC(=O)C(C)(C)C)cc2)CC1` is -1.56% (inactive); for `CCCOc1ccccc1C1SCC(=O)Nc2c1c(=O)[nH]n2C(C)CCC` (centres undefined) it is 1.02% (inactive).
Take `CC(C)CC1C(C#N)=C(N)Oc2c1c(=O)oc1ccccc21` (centres undefined): the viability increase is -0.17% (inactive).
Take `CC12CN3CC(C)(CN(C1)C3c1cccnc1)C2=O` (centres undefined): the viability increase is -0.3% (inactive).
For `CN1CCN(CCC(C#N)(c2ccccc2)c2ccccc2)CC1`, the viability increase is -2.94% (inactive).
`CCOC(=O)c1c(C)c(P(=S)(N2CCOCC2)N2CCOCC2)n(C)c1C`: the viability increase is -3.92% (inactive).
`O=C(Cc1ccc(Br)cc1)N1CCN(Cc2ccccc2)CC1`: the viability increase is -1.69% (inactive).
As for `Cc1ccc2c(c1)C1CN(C)CCC1N2C(=O)Cn1nnc(-c2ccccc2F)n1` (centres undefined), the viability increase was -5.58% (inactive).
Still for that read-out and setting: for `COc1ccc(C2C(C(=O)N3CCC4(CC3)OCCO4)CC(=O)N2c2ccc(OC)cc2)cc1` (centres undefined) the value was -3.2% (inactive); for `Clc1cccc(CN2CCCCC2c2cccnc2)c1` (centres undefined), 0.65% (inactive); for `C=Cn1ccnc1P(=S)(c1ccn(C)c1)c1nccn1C=C`, 0.29% (inactive).
On the same count and under the same terms, for `Cc1nn(C2CCOC(C)(C)C2)c2c1C(c1ccc3c(c1)OCO3)SCC(=O)N2` (centres undefined) the value was -0.34% (inactive).
On the same count and under the same terms, for `COCCOC(=O)C1=C(N)OC(C)=C(C(=O)OC)C12C(=O)Nc1ccccc12` (centres undefined) the value was -4.28% (inactive).
With `O=C(CN1CC(c2ccccc2)CC1=O)NCc1ccc(F)cc1` (centres undefined), the viability increase is 0.06% (inactive).
On the same count and under the same terms, for `O=c1c2ccccc2nc(-c2cccs2)n1-c1cnccn1` the value was -1.4% (inactive).
The same measure, in the same setting: for `COc1ccc(CC2C(=O)NC(=O)N(c3ccccc3)C2=O)c(OC)c1` (centres undefined) the value was -1.2% (inactive).
As to `CC1(C)CC(n2[nH]c(=O)c3c2NC(=O)CSC3c2ccc(F)cc2)CCO1` (centres undefined), the viability increase is -2.67% (inactive).
For the compound `Cc1cc(OCC(=O)NC2CCS(=O)(=O)C2)c2c3c(c(=O)oc2c1)CCC3` (centres undefined), the viability increase was -5.3% (inactive).
Consider `COc1cc(C2SCC(=O)Nc3c2c(=O)[nH]n3C2CCCCCC2)cc(OC)c1OC` (centres undefined), for which the viability increase is -2.62% (inactive).
As to `Cc1c(C(=O)N2CCC3(CC2)OCCO3)oc2ccc(S(=O)(=O)N3CCOCC3)cc12`, the viability increase was -1.67% (inactive).
Same read-out and setting: the figure for `FC(F)(F)/C(=N\P(=S)(N1CCOCC1)N1CCOCC1)N1CCOCC1` is -1.97% (inactive); for `O=C(CN1CCOCC1)c1ccc2cc[nH]c2c1` it is 0.03% (inactive); for `Cc1nc2ccc(Cl)cn2c1P(=S)(N1CCOCC1)N1CCOCC1` it is -2.81% (inactive).
The same measure, in the same setting: the figure for `COc1cccc(N2C(=O)CC(=O)NC2=O)c1` is -0.55% (inactive).
On the same count and under the same terms, the figure for `COc1cc2c(cc1OC)C(C(=O)N1CCC3(CC1)OCCO3)C(c1ccccc1F)N(C)C2=O` (centres undefined) is -3.17% (inactive).

Source of the values: PubChem BioAssay.
